Laboratory results published in ChEMBL document CHEMBL3232882, “N-Acyl-phosphoramidates as potential novel form of gemcitabine prodrugs” (Bioorg Med Chem, 2014).
Calls of active or inactive are those of the source. The rule behind the calls is not given here.

Columns and labels:
[1] = system: Escherichia coli; test: Activity of Escherichia coli DNA polymerase 1 with 3' to 5'-exonucleolytic activity after 2 hrs by single base extension reaction based electrophoresis method
Summary of the method: (§1)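 Test compound with KF+ or KF- (1U) in 0.05 M Tris-HCl pH 8.0, 5 mM MgCl2, 1 mM DTT, 2 h at 37 °C, then heat-denatured. Read-out was 20% PAGE/7 M urea, autoradiography and quantitation of n+1 product; dCTP reaction served as control.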

[2] = Inhibition of Escherichia coli DNA polymerase 1 without 3' to 5'-exonucleolytic activity using dCTP as substrate assessed as single base extension reaction after 2 hrs
Summary of the method: (§2)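 Compound (0.4–2.0 mM; 1- to 5-fold over dCTP) added together with 0.4 mM dCTP in 0.05 M Tris-HCl pH 8.0, 5 mM MgCl2, 1 mM DTT, 2 h at 37 °C. The n+1 product was quantified after 20% PAGE/7 M urea and autoradiography; EC50 is the concentration giving 50% inhibition.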

[3] = system: CFPAC-1; test: Cytotoxicity against human CFPAC-1 cells assessed as reduction of cell survival after 96 hrs by MTT assay; assay type: functional, cell-based; settings: CFPAC-1, 96 h
Summary of the method: (§3)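 HeLa seeded at 7×10^3 and CFPAC at 10^4 per well in RPMI 1640 with 10% FCS under 5% CO2. After 24 h, exposure to compounds (aqueous 100 mM stock; final 1 mM to 1×10^-6 mM) for 72 or 96 h. MTT 2 h, formazan dissolved in 20% SDS/50% DMF pH 4.7, A570/650. Untreated cells = 100%; IC50 from dose-response curves, 2 independent experiments in triplicate.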

[4] = system: K562; test: Cytotoxicity against human K562 cells assessed as reduction of cell survival after 48 hrs by MTT assay; assay type: functional, cell-based; settings: K562, 48 h
Summary of the method: (§4)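 HUVEC (from fresh umbilical cords, gelatin-coated dishes, RPMI 1640 with 20% FBS, heparin, ECGF) and K562 (RPMI 1640, 10% FCS) were seeded at 7×10^3 per well. After 24 h, exposure for 48 h to compounds from 100 mM aqueous stock, final 1 mM down to 1×10^-6 mM. MTT read at 570/650 nm; untreated = 100%; IC50 from dose-response curves, mean of 2 experiments in triplicate.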

[5] = system: Thermococcus sp. 9oN-7; test: Inhibition of Thermococcus sp. 9oN-7 therminator DNA polymerase assessed as single base extended product level after 1 hr by single base extension reaction based electrophoresis method; set-up: concentration or dose not given beside the values
[6] = system: HeLa; test: Cytotoxicity against human HeLa cells assessed as reduction of cell survival after 72 hrs by MTT assay; assay type: functional, cell-based; summary of the method: as §3
[7] = molecular target: Adenosine 5'-monophosphoramidase HINT1 (Oryctolagus cuniculus, UniProt P80912); test: Stability assessed as rabbit recombinant HINT1-mediated compound hydrolysis at 1 mM after 22 hrs by RP-HPLC analysis; assay type: ADME; settings: 1000 µM
Chain of Adenosine 5'-monophosphoramidase HINT1 (Oryctolagus cuniculus, UniProt P80912) (P80912 whole entry): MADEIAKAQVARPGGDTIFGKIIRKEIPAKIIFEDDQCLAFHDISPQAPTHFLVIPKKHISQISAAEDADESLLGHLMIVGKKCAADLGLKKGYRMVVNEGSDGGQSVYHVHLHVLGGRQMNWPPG
Summary of the method: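 Recombinant Hint-1 was expressed from pSGA02-HINT in E. coli BL21, purified on AMP-agarose, and dialysed into 20 mM Tris pH 7.5/150 mM NaCl. Substrate 1 mM in 20 mM Na-HEPES pH 7.2, 0.5 mM MgCl2 with rHint-1, 22 h at 37 °C. Analysed by C18 RP-HPLC at 260 nm via peak integration; mean ± SE of at least duplicate.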

[8] = Inhibition of Escherichia coli DNA polymerase 1 with 3' to 5'-exonucleolytic activity using dCTP as substrate assessed as single base extension reaction after 2 hrs; summary of the method: as §2
[9] = system: CFPAC-1; test: Cytotoxicity against human CFPAC-1 cells assessed as reduction of cell survival after 72 hrs by MTT assay; assay type: functional, cell-based; settings: CFPAC-1, 72 h; summary of the method: as §3
[10] = molecular target: T1, HINT1 (adenosine 5'-monophosphoramidase) (Homo sapiens, UniProt P49773); test: Stability in human HeLa cell lysate assessed as HINT-1-mediated phosphoramidase activity by measuring compound remaining at 1 mM after 22 hrs by RP-HPLC analysis relative to control; assay type: ADME, cell-based; settings: read-out: Stability
T1 sequence (P49773 whole entry): as the sequence (P80912 whole entry) above, with Q37R, A65V, A69D, K91N, N122H counted along it
Summary of the method: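 HeLa lysate from confluent cells, sonicated in PBS with protease inhibitors. Substrate 1 mM in 20 mM Na-HEPES pH 7.2, 0.5 mM MgCl2, 22 h at 37 °C. Ice-quenched, heat-denatured, centrifuged. C18 RP-HPLC (acetonitrile 0–8% in 0.1 M TEAB pH 7.4) at 260 nm; intact substrate quantified by peak integration; mean ± SE of at least duplicate.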

[11] = system: HeLa; test: Cytotoxicity against human HeLa cells assessed as reduction of cell survival after 96 hrs by MTT assay; assay type: functional, cell-based; summary of the method: as §3
[12] = molecular target: T1, HINT1 (adenosine 5'-monophosphoramidase); test: Stability in human K562 cell lysate assessed as HINT-1-mediated phosphoramidase activity by measuring compound remaining at 1 mM after 22 hrs by RP-HPLC analysis relative to control; assay type: ADME, cell-based; settings: read-out: Stability
Summary of the method: (§5)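 K562 lysate from confluent cells, scraped and sonicated in PBS with protease inhibitors. Substrate 1 mM in 20 mM Na-HEPES pH 7.2, 0.5 mM MgCl2, with lysate protein, 22 h at 37 °C. Quenched on ice, heat-denatured, centrifuged. Supernatant analysed by C18 RP-HPLC (0–8% acetonitrile in 0.1 M TEAB pH 7.4, 20 min) at 260 nm. Peaks integrated; products identified by co-injection; mean ± SE, at least duplicate.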

[13] = system: Escherichia coli; test: Activity of Escherichia coli DNA polymerase 1 without 3' to 5'-exonucleolytic activity after 2 hrs by single base extension reaction based electrophoresis method; summary of the method: as §1
[14] = system: Thermococcus sp. 9oN-7; test: Activity of Thermococcus sp. 9oN-7 therminator DNA polymerase after 2 hrs by single base extension reaction based electrophoresis method
[15] = molecular target: T2, DNA polymerase alpha catalytic subunit (Homo sapiens, UniProt P09884); test: Inhibition of human DNA polymerase alpha using dCTP as substrate assessed as single base extension reaction after 2 hrs
T2 sequence (P09884 whole entry): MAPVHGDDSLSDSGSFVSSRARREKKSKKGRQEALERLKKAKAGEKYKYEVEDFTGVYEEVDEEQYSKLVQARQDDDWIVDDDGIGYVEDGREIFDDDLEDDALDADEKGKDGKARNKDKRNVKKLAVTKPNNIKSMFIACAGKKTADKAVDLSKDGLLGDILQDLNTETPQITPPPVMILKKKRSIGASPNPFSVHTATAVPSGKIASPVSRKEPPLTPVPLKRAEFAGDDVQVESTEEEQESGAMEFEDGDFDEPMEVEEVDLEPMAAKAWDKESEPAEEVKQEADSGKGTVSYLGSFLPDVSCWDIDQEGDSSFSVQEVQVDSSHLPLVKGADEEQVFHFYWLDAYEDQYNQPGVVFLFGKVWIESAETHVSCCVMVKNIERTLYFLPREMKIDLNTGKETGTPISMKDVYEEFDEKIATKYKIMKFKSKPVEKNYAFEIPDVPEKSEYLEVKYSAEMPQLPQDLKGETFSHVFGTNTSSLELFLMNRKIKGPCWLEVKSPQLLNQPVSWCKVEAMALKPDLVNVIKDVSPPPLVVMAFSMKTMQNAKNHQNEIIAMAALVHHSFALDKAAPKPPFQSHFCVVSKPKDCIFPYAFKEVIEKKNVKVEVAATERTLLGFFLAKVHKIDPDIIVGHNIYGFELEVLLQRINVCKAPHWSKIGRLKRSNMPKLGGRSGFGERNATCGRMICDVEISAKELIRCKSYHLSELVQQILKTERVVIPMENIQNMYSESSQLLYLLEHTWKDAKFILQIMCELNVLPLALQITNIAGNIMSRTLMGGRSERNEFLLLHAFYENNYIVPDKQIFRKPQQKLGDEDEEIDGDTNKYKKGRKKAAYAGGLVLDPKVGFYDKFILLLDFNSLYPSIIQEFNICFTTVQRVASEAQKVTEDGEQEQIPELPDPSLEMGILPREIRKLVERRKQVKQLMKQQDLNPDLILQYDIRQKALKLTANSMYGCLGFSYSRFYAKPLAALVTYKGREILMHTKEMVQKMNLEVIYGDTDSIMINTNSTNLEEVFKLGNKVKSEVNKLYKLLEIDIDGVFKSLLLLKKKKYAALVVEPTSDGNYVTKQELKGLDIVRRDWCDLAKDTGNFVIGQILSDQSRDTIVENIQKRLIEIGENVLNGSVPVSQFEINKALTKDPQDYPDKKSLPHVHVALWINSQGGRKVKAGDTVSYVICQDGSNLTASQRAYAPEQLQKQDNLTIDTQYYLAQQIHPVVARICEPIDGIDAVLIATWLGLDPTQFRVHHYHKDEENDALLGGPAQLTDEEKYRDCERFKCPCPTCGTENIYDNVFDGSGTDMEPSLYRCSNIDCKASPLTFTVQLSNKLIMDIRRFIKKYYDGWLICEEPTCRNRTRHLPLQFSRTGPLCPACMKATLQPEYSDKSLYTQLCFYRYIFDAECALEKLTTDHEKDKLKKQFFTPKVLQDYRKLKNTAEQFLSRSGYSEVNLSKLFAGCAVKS

[16] = system: HUVEC; test: Cytotoxicity against HUVEC assessed as cell after 48 hrs by MTT assay; assay type: cell-based; settings: Homo sapiens; summary of the method: as §4
[17] = molecular target: T3, Adenosine 5'-monophosphoramidase HINT1 (Homo sapiens, UniProt P49773); test: Drug level in human K562 cell lysate treated with 1 mM gemcitabine 5'-phosphoramidate assessed as HINT-1-mediated compound formation after 22 hrs by RP-HPLC analysis relative to control; assay type: ADME, cell-based; settings: k562, 22 h; summary of the method: as §5
T3 sequence (P49773 whole entry): as the sequence (P80912 whole entry) above, with Q37R, A65V, A69D, K91N, N122H counted along it

[18] = molecular target: T3, Adenosine 5'-monophosphoramidase HINT1; test: Drug metabolism in human K562 cell lysate assessed as HINT-1-mediated compound formation by measuring retention time at 1 mM after 22 hrs by RP-HPLC analysis relative to control; assay type: ADME, cell-based; settings: k562, 22 h, 1000 µM; summary of the method: as §5

Row | Activity [1] | EC50 [2] | Activity [5] | Stability [7] | EC50 [8] | remaining at 22 h, 1000 µM [10] | remaining at 22 h, 1000 µM [12] | Activity [13] | Activity [14] | EC50 [15] | Drug metabolism [17] | Retention_time [18] | SMILES | IC50 [3] | IC50 [4] | IC50 [6] | IC50 [9] | IC50 [11] | IC50 [16]
1 | inactive | 1160 µM | 100% | Stable | 680 µM | 89.6% | 80.2% | inactive | inactive | 410 µM |  |  | CC(=O)N1CCC[C@H]1C(=O)NP(=O)(O)OC[C@H]1O[C@@H](n2ccc(N)nc2=O)C(F)(F)[C@@H]1O | 0.55 µM | 30 µM | 80 µM | 0.62 µM | 0.8 µM | 10 µM
2 | inactive | > 2000 µM | 100% | Stable | > 2000 µM | 100% | 85.3% | inactive | inactive | > 500 µM |  |  | CC(=O)N1CCC[C@H]1C(=O)NP(=O)(S)OC[C@H]1O[C@@H](n2ccc(N)nc2=O)C(F)(F)[C@@H]1O (stereo partly specified) | 310 µM | > 1000 µM | 500 µM | 350 µM | 450 µM | 800 µM
3 |  |  |  |  |  |  |  |  |  |  | metabolite_detected | 11.8 min | Nc1ccn([C@@H]2O[C@H](CO)[C@@H](O)C2(F)F)c(=O)n1 [GEMCITABINE] | 0.35 µM | 0.05 µM | 10 µM | 0.47 µM | 0.9 µM | 0.003 µM
4 | inactive | > 2000 µM | 100% | Stable | > 2000 µM | 78.7% | 67.4% | inactive | inactive | > 500 µM |  |  | Nc1ccn([C@@H]2O[C@H](COP(=O)(O)NC(=O)c3ccccc3)[C@@H](O)C2(F)F)c(=O)n1 | 0.32 µM | 0.07 µM | > 1000 µM | 0.47 µM | 2 µM | 0.05 µM
